Measured values from different studies.
CYP1A2: Cytochrome P450 1A2 (CYP1A2, Homo sapiens, UniProt P05177)

SMILES | tested on | test | system | setting | endpoint | value
COc1cc(C(=O)NC2CCN(C)CC2)c(F)cc1Nc1ncc(C(F)(F)F)c(Oc2cccc3c2C(=O)N(C)C3)n1 | – | – | human, plasma | oral, 100 mg, multiple doses, once daily, patients | Vd/F | 284 L
CCNc1nc(Nc2ccc(F)c(Cl)c2)c2ccccc2n1 | Vero | cell growth or viability, MTT | – | 31.25 µg/mL | viability | 100%
COC(=O)C1CCN(C(=O)c2ccc(N(CCO)Cc3cnc4nc(N)nc(N)c4n3)cc2)CC1 | CYP1A2 | enzyme activity, inhibitor, luciferase | – | 10 µM | inhibition | -7.15%
O=S(=O)(NNc1nnc(Cl)c2ccccc12)c1ccc(F)cc1 | Vero | cell growth or viability, MTT | – | 31.25 µg/mL | viability | 99.8%
COc1ccc([C@@H]2CN(C(=O)[C@@H](O)CO)C[C@@]2(C)[C@@H](C)O)cc1OC1CN(c2ccc(C)cn2)C1 | – | – | human, plasma | oral, 30 mg, single dose, healthy volunteers | Vd/F | 84.3 L
CC(C)(Sc1ccncc1-c1ccc(C#N)c2ccccc12)C(=O)O | – | – | male human, plasma | oral, 20 mg, single dose, fasted, healthy volunteers | Vd/F | 328 L
NC(=O)C1CCN(C(=O)c2ccc(NCc3cnc4nc(N)nc(N)c4n3)cc2)CC1 | CYP1A2 | enzyme activity, inhibitor, luciferase | – | 10 µM | inhibition | -17.4%
Cn1cnc2c1c(=O)n(CC(=O)Nc1c(Cl)cccc1Cl)c(=O)n2C | Vero | cell growth or viability, MTT | – | 1000 µg/mL | viability | 7.99%
COC(=O)C1CCN(C(=O)c2ccc(NCc3cnc4nc(N)nc(N)c4n3)cn2)CC1 | CYP1A2 | enzyme activity, inhibitor, luciferase | – | 10 µM | inhibition | -8.69%
CCNCCCNC/C=C\CNCCCNCC | – | – | human, plasma | intravenous, 50 mg, patients, infusion | Vd | 2.12 L/kg
Cc1cc(Nc2cc(N3CCN(C)CC3)nc(/C=C/c3ccccc3)n2)n[nH]1 | – | – | human, plasma | oral, 80 mg/m², multiple doses, patients | Vd/F | 748 L
